Compounds with a hit are over-represented: about 4% of the library has one in this group of screens.
TAAR1 agonist – human TAAR1 agonism; CHO RD-HGA16 TAAR1, Fluo-8 calcium fluorescence; vehicle wells 0%, saturating PEA agonist 100%; activation, % at 3 µM; 360,000 compounds, 0.99% hits;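 active = activation above the mean activation of all test compounds in the run plus 3 SD, cut at about 38% in these data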
Target sequence (Q96RJ0 whole entry, looked up): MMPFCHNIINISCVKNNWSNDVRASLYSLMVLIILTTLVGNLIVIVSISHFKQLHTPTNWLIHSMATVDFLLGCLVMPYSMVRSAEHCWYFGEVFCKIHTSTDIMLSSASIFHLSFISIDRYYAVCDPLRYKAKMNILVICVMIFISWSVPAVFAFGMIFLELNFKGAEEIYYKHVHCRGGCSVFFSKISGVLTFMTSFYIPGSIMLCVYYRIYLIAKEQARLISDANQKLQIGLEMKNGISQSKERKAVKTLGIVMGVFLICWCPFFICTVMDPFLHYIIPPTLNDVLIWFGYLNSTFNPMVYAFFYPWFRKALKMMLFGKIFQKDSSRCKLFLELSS
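Benchmarks: low control DMSO, high control PEA (EC100); System: CHO RD-HGA16 cells carrying human TAAR1 plus Gα16; Detection: Fluo-8 fluorescence, 5 s baseline then 140 s kinetic read; Schedule: 17-24 h plating, Fluo-8 75 min 37 °C, 30 min RT; Read-out basis: % activation from peak over basal fluorescence ratio, DMSO-to-PEA scaled.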
TAAR1 antag – antagonists of human TAAR1 | 360,000 compounds, 1.5% hits | Q96RJ0 | AID 624466 | inhibition, % at 3 µM | CHO RD-HGA16 TAAR1, Fluo-8 calcium fluorescence, antagonist;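 active = inhibition above a per-plate cutoff, the mean inhibition of test compounds on that plate plus 3 SD, cut at about 49% in these data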
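Test system: CHO RD-HGA16 cells bearing hTAAR1 | Reagent: β-PEA, EC80 | Compound dosing: 3 µM, single point | Schedule: Dye loading 75 min at 37 °C, then 30 min room temperature | Signal: Calcium fluorescence with Fluo-8 | Evaluation: Percent inhibition of PEA-evoked calcium signal, max/basal emission ratio | Control set: DMSO-only wells and EC80 β-PEA-stimulated wells | Repeats: Singlicate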
MPTP block – inhibitors of mitochondrial permeability transition pore. inhibition, % at 10 µM. isolated mouse mitochondria, Ca2+ swelling absorbance, 30 min. 360,000 compounds, 1.4% hits. AID 602449;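 active = inhibition of 50% or more, scaled per plate between neutral and stimulator controls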
DAGLB inh – blocks human DAGLB lipase activity; Q8NCG7; HEK293T DAGLB membrane lysate, EnzChek fluorogenic substrate; inhibition, % at 5.17 µM; 340,000 compounds, 0.059% hits; in the data active = inhibition above about 34%
GPR7 antagonist – blocks human GPR7 receptor signaling | inhibition, % at 4.4 µM | 290,000 compounds, 1.1% hits | GPR7-expressing cells, fluorescence antagonist assay | P48145; in the data active = inhibition above about 16%, passing the limit was not always enough;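 note: cells stimulated with the agonist NPW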
Target sequence (P48145 whole entry, looked up): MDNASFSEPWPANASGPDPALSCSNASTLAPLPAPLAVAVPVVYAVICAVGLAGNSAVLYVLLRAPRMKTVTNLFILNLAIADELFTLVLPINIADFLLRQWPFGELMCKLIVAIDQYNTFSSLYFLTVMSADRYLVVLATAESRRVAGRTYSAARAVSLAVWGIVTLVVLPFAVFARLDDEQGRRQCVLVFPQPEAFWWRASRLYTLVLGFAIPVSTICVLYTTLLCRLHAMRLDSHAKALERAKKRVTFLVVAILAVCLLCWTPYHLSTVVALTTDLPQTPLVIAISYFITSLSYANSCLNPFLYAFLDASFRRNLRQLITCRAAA
nonsel antag count – counter-screen for TAAR1 antagonists: nonselective antagonists | shares compounds with TAAR1 antag | counterscreen cell line, calcium fluorescence, antagonist mode | inhibition, % at 3 µM | 2,400 compounds, 77% hits; in the data active = inhibition above about 22%;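 note: CHO-Ga16 host cells stimulated with ATP at an EC80 level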
TAAR1 antag conf – confirmation of human TAAR1 antagonists. shares compounds with TAAR1 antag. inhibition, % at 3 µM. 2,400 compounds, 40% hits. AID 651785. TAAR1-expressing cells, fluorescence antagonist read-out; in the data active = inhibition above about 49%;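 note: CHO-Ga16 host cells challenged with agonist PEA near its EC80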
Ga16 nonsel ag – counter-screen for TAAR1 antagonists: nonselective Ga16 agonists; 2,400 compounds, 18% hits; Ga16-expressing cells, calcium fluorescence, agonist counterscreen; shares compounds with TAAR1 antag; activation, % at 3 µM; in the data active = activation above about 12%
TAAR1 ag counter – counter-screen for human TAAR1 antagonists: TAAR1 agonists. shares compounds with TAAR1 antag. hTAAR1 cell line, fluorescence activation, agonist mode. 2,400 compounds, 2% hits. activation, % at 3 µM; in the data active = activation above about 37%;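 note: CHO cells stably expressing TAAR1 with calcium dye readout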
A number is an active result.

What do the screens show for `COc1cc(CN2C[C@@H](CO)O[C@@H](n3cnc4c(N5CCCC5)ncnc43)C2)cc(OC)c1OC`?
TAAR1 agonist: inactive; TAAR1 antag: inactive; MPTP block: inactive

How did O=C(O)C(=Cc1ccc([N+](=O)[O-])cc1)c1ccccc1 do in these assays?
TAAR1 agonist: inactive; TAAR1 antag: inactive

Results for C[C@@H](NC(=O)[C@H]1O[C@@H](n2cnc3c(N)ncnc32)[C@H](O)[C@@H]1O)c1cccc2ccccc12 ?
TAAR1 agonist: inactive; TAAR1 antag: inactive; MPTP block: inactive

Results for COC(=O)C1(C(=O)OC)C[C@H](c2ccc(OC)cc2)N(Cc2ccccc2OC)[C@@H]1c1cccs1 ?
TAAR1 agonist: inactive; TAAR1 antag: inactive; MPTP block: inactive

How did O=C(N/N=C/c1ccccn1)c1[nH]c2ccc([N+](=O)[O-])cc2c1-c1ccccc1 do in these assays?
TAAR1 agonist: inactive; TAAR1 antag: 50; MPTP block: inactive; DAGLB inh: inactive; GPR7 antagonist: inactive; nonsel antag count: inactive; TAAR1 antag conf: 51; Ga16 nonsel ag: 12; TAAR1 ag counter: inactive

How did NCc1csc(NC(=O)Nc2cccc(Cl)c2)n1 do in these assays?
TAAR1 agonist: inactive; TAAR1 antag: inactive; MPTP block: inactive

Results for O=C(Nc1nccs1)c1ccc2sc([C@H]3C[C@H](O)[C@@H](CO)O3)nc2c1 ?
TAAR1 agonist: inactive; TAAR1 antag: inactive; MPTP block: inactive

How did Cc1coc2cc3oc(=O)c(CCC(=O)NCCCN4CCCC4=O)c(C)c3cc12 do in these assays?
TAAR1 agonist: inactive; TAAR1 antag: inactive; MPTP block: inactive; DAGLB inh: inactive; GPR7 antagonist: inactive

What do the screens show for `Cc1ccc(-c2[nH]c3ccccc3c2C(C[N+](=O)[O-])c2ccco2)cc1` (centres undefined)?
TAAR1 agonist: inactive; TAAR1 antag: 63; MPTP block: inactive; DAGLB inh: inactive; GPR7 antagonist: inactive; nonsel antag count: inactive; TAAR1 antag conf: inactive; Ga16 nonsel ag: inactive; TAAR1 ag counter: inactive

How did O=C(Cc1ccccc1F)Nc1nc(-c2ccc(F)cc2)cs1 do in these assays?
TAAR1 agonist: inactive; TAAR1 antag: 74; MPTP block: inactive; DAGLB inh: inactive; GPR7 antagonist: inactive; nonsel antag count: 30; TAAR1 antag conf: 59; Ga16 nonsel ag: inactive; TAAR1 ag counter: inactive

Results for O=C1CC2c3cc(-c4cc5ccccc5o4)ccc3CCN2C(=O)CN1Cc1ccccc1 (centres undefined) ?
TAAR1 agonist: inactive; TAAR1 antag: 54.0; nonsel antag count: 27.3; TAAR1 antag conf: inactive; Ga16 nonsel ag: inactive; TAAR1 ag counter: inactive

How did Cn1c(=O)c2cc(NC(=S)NC3CC3)ccc2n1C/C=C/c1ccccc1 do in these assays?
TAAR1 agonist: inactive; TAAR1 antag: inactive; MPTP block: inactive

How did COc1ccccc1CC(=O)Nc1nc(-c2ccc(F)c(F)c2)cs1 do in these assays?
TAAR1 agonist: inactive; TAAR1 antag: 51; MPTP block: inactive; DAGLB inh: inactive; GPR7 antagonist: inactive; nonsel antag count: 22; TAAR1 antag conf: inactive; Ga16 nonsel ag: inactive; TAAR1 ag counter: inactive

What do the screens show for `Cc1cc2cc(CCNC(=O)C(C)C)c(=O)[nH]c2cc1C`?
TAAR1 agonist: inactive; TAAR1 antag: inactive; MPTP block: inactive; DAGLB inh: inactive; GPR7 antagonist: inactive

How did FC(F)(F)c1ccccc1Cc1c(-c2ccccc2)nc2ccc(Br)cn12 do in these assays?
TAAR1 agonist: inactive; TAAR1 antag: inactive; MPTP block: inactive

Results for COc1ccc(S(=O)(=O)N2CCCCCC2)cc1C(=O)OCc1cccc(OC)c1OC ?
TAAR1 agonist: inactive; TAAR1 antag: 58; MPTP block: inactive; DAGLB inh: inactive; nonsel antag count: 22; TAAR1 antag conf: inactive; Ga16 nonsel ag: inactive; TAAR1 ag counter: inactive

Results for CC(C)(C)OC(=O)C[C@@H]1C/C=C\C[C@@H](CC(=O)N[C@@H](CO)Cc2ccccc2)C(=O)NC[C@@H](c2ccccc2)OC1=O ?
TAAR1 agonist: inactive; TAAR1 antag: 67; MPTP block: inactive; DAGLB inh: inactive; nonsel antag count: 28; TAAR1 antag conf: inactive; Ga16 nonsel ag: inactive; TAAR1 ag counter: inactive

What do the screens show for `COc1ccc(C(=O)Nc2cccc(/C(C)=N/NC(=O)c3ccc([N+](=O)[O-])c(C)c3)c2)cc1OC`?
TAAR1 agonist: inactive; TAAR1 antag: 60; MPTP block: inactive; DAGLB inh: inactive; GPR7 antagonist: inactive; nonsel antag count: 44; TAAR1 antag conf: 66; Ga16 nonsel ag: 12; TAAR1 ag counter: inactive

Results for Cc1ccc(SCc2nc(-c3ccccc3)no2)cc1 ?
TAAR1 agonist: inactive; TAAR1 antag: inactive; MPTP block: inactive; DAGLB inh: inactive; GPR7 antagonist: inactive

How did c1ccc(-c2c(-c3ccccc3)n(Cc3ccco3)c3ncnc(NCCCn4ccnc4)c23)cc1 do in these assays?
TAAR1 agonist: inactive; TAAR1 antag: 61; MPTP block: inactive; DAGLB inh: inactive; GPR7 antagonist: inactive; nonsel antag count: 25; TAAR1 antag conf: inactive; Ga16 nonsel ag: 22; TAAR1 ag counter: 40

What do the screens show for `CNC(=S)N/N=C/c1cc(C)n(-c2ccc(Cl)c(Cl)c2)c1C`?
TAAR1 agonist: inactive; TAAR1 antag: 70; MPTP block: inactive; DAGLB inh: inactive; GPR7 antagonist: inactive; nonsel antag count: 28; TAAR1 antag conf: 62; Ga16 nonsel ag: 30; TAAR1 ag counter: 59

How did CC(C)CNc1ncnc2c1ncn2[C@H]1CN(Cc2ccc(C(=O)O)cc2)C[C@@H](CO)O1 do in these assays?
TAAR1 agonist: inactive; TAAR1 antag: inactive; MPTP block: inactive

How did O=C(Nc1ccccc1N1CCOCC1)c1cc(-c2ccncc2)nc2ccccc12 do in these assays?
TAAR1 agonist: inactive; TAAR1 antag: 63.4; MPTP block: inactive; DAGLB inh: inactive; GPR7 antagonist: inactive; nonsel antag count: 27.1; TAAR1 antag conf: inactive; Ga16 nonsel ag: inactive; TAAR1 ag counter: inactive

Results for COc1cccc(C(C)(O)c2nc(-c3cccc(C(C)C)c3)cs2)c1 (centres undefined) ?
TAAR1 agonist: inactive; TAAR1 antag: inactive; MPTP block: inactive

Screens (PubChem)
